Experimental data from ChEMBL document CHEMBL2069235, “Synthesis and biological evaluation of tyrosine modified analogues of the α4β7 integrin inhibitor biotin-R₈ERY” (Bioorg Med Chem, 2012).
Activity calls are given as the source filed them. The calls are words filed in the database; no cut-off is given here. *1 amine or outer side, *2 acyl side, *3 side chain or, on linkers, in order; H or OH if unused. Where a SMILES comes first, the peptide text is derived from it. [ ]: non-standard residue; d: D form. The star is where a group is joined. X7 = O=C([C@H](Cc1ccc(-c2cccc([N+](=O)[O-])c2)cc1)N[*:1])[*:2]; Phe(4-(2-MeO-Ph)) = COc1ccccc1-c1ccc(C[C@H](N)C(=O)O)cc1; X3 = COc1cccc(OC)c1-c1ccc(C[C@H](N[*:1])C(=O)[*:2])cc1; X6 = COc1ccc(-c2ccc(C[C@H](N[*:1])C(=O)[*:2])cc2)cc1OC; X5 = N#Cc1ccc(-c2ccc(C[C@H](N[*:1])C(=O)[*:2])cc2)cc1; Bip(4'-Me) = Cc1ccc(-c2ccc(C[C@H](N)C(=O)O)cc2)cc1; X4 = O=C([C@H](Cc1ccc(C2=CCCCC2)cc1)N[*:1])[*:2]; Biotin = O=C1N[C@H]2[C@H](CS[C@H]2CCCCC(=O)*)N1; X1 = O=C([C@H](Cc1ccc(C2CCCCC2)cc1)N[*:1])[*:2]

Key:
Assay type in all cases: cell-based
[1] = molecular target: T1, Integrin alpha-4/beta-7 (Mus musculus) (UniProt Q00651+P26011); assay: Inhibition of alpha4beta7 assessed as inhibition of Mn(2+)-activated adhesion of mouse TK-1 T cells to mouse MAdCAM-1 at 100 uM incubated for 1 hr by cell adhesion assay
Outline: (§1)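 TK-1 cells (mouse AKR/Cum α4β7+/α4β1− CD8 T lymphoma), grown at 37 °C in RPMI 1640 with 10% FCS and 0.05 mM β-mercaptoethanol, were washed and held 1 h at room temperature in HBSS/10 mM Hepes with peptide. They were then activated with 2 mM MnCl₂ and added at 10⁶ cells/well to glass slides coated with mouse MAdCAM-1-Fc (10 μg/ml, FBS-blocked). Adhesion ran 30 min.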

[2] = molecular target: T1, Integrin alpha-4/beta-7 (Mus musculus); assay: Inhibition of alpha4beta7 assessed as inhibition of Mn(2+)-activated adhesion of mouse TK-1 T cells to mouse MAdCAM-1 at 50 uM incubated for 1 hr by cell adhesion assay; outline: as §1
[3] = molecular target: T1, Integrin alpha-4/beta-7 (Mus musculus); assay: Inhibition of alpha4beta7 assessed as inhibition of Mn(2+)-activated adhesion of mouse TK-1 T cells to mouse MAdCAM-1 at <5 to 10 uM incubated for 1 hr by cell adhesion assay; outline: as §1
[4] = molecular target: T1, Integrin alpha-4/beta-7 (Mus musculus); assay: Inhibition of alpha4beta7 assessed as inhibition of Mn(2+)-activated adhesion of mouse TK-1 T cells to mouse MAdCAM-1 at 25 uM incubated for 1 hr by cell adhesion assay; outline: as §1

Row | inhibition [1] [%] | inhibition [2] [%] | inhibition [3] | inhibition [4] | Structure (SMILES)
1 | 59.1 | 49.7 | – | – | N=C(N)NCCC[C@H](NC(=O)CCCC[C@@H]1SC[C@@H]2NC(=O)N[C@@H]21)C(=O)N[C@@H](CCCNC(=N)N)C(=O)N[C@@H](CCCNC(=N)N)C(=O)N[C@@H](CCCNC(=N)N)C(=O)N[C@@H](CCCNC(=N)N)C(=O)N[C@@H](CCCNC(=N)N)C(=O)N[C@@H](CCCNC(=N)N)C(=O)N[C@@H](CCCNC(=N)N)C(=O)N[C@@H](CCC(=O)O)C(=O)N[C@@H](CCCNC(=N)N)C(=O)N[C@@H](Cc1ccc(C2=CCCCC2)cc1)C(=O)O (Biotin-RRRRRRRRER[X4]-OH)
2 | 18.2 | 8.73 | – | – | N=C(N)NCCC[C@H](NC(=O)CCCC[C@@H]1SC[C@@H]2NC(=O)N[C@@H]21)C(=O)N[C@@H](CCCNC(=N)N)C(=O)N[C@@H](CCCNC(=N)N)C(=O)N[C@@H](CCCNC(=N)N)C(=O)N[C@@H](CCCNC(=N)N)C(=O)N[C@@H](CCCNC(=N)N)C(=O)N[C@@H](CCCNC(=N)N)C(=O)N[C@@H](CCCNC(=N)N)C(=O)N[C@@H](CCC(=O)O)C(=O)N[C@@H](CCCNC(=N)N)C(=O)N[C@@H](Cc1ccc(O)cc1)C(=O)O (Biotin-RRRRRRRRERY-OH)
3 | 57.3 | 47.4 | – | – | Cc1ccc(-c2ccc(C[C@H](NC(=O)[C@H](CCCNC(=N)N)NC(=O)[C@H](CCC(=O)O)NC(=O)[C@H](CCCNC(=N)N)NC(=O)[C@H](CCCNC(=N)N)NC(=O)[C@H](CCCNC(=N)N)NC(=O)[C@H](CCCNC(=N)N)NC(=O)[C@H](CCCNC(=N)N)NC(=O)[C@H](CCCNC(=N)N)NC(=O)[C@H](CCCNC(=N)N)NC(=O)[C@H](CCCNC(=N)N)NC(=O)CCCC[C@@H]3SC[C@@H]4NC(=O)N[C@@H]43)C(=O)O)cc2)cc1 (Biotin-RRRRRRRRER[Bip(4'-Me)]-OH)
4 | 64.8 | 71.7 | inactive | Active | N=C(N)NCCC[C@H](NC(=O)CCCC[C@@H]1SC[C@@H]2NC(=O)N[C@@H]21)C(=O)N[C@@H](CCCNC(=N)N)C(=O)N[C@@H](CCCNC(=N)N)C(=O)N[C@@H](CCCNC(=N)N)C(=O)N[C@@H](CCCNC(=N)N)C(=O)N[C@@H](CCCNC(=N)N)C(=O)N[C@@H](CCCNC(=N)N)C(=O)N[C@@H](CCCNC(=N)N)C(=O)N[C@@H](CCC(=O)O)C(=O)N[C@@H](CCCNC(=N)N)C(=O)N[C@@H](Cc1ccc(C2CCCCC2)cc1)C(=O)O (Biotin-RRRRRRRRER[X1]-OH)

Continued, compound first:

Row | Structure (SMILES) | inhibition [1] [%] | inhibition [2] [%] | inhibition [3] | inhibition [4]
5 | COc1ccccc1-c1ccc(C[C@H](NC(=O)[C@H](CCCNC(=N)N)NC(=O)[C@H](CCC(=O)O)NC(=O)[C@H](CCCNC(=N)N)NC(=O)[C@H](CCCNC(=N)N)NC(=O)[C@H](CCCNC(=N)N)NC(=O)[C@H](CCCNC(=N)N)NC(=O)[C@H](CCCNC(=N)N)NC(=O)[C@H](CCCNC(=N)N)NC(=O)[C@H](CCCNC(=N)N)NC(=O)[C@H](CCCNC(=N)N)NC(=O)CCCC[C@@H]2SC[C@@H]3NC(=O)N[C@@H]32)C(=O)O)cc1 (Biotin-RRRRRRRRER[Phe(4-(2-MeO-Ph))]-OH) | 47.1 | 48.1 | – | –
6 | COc1cccc(OC)c1-c1ccc(C[C@H](NC(=O)[C@H](CCCNC(=N)N)NC(=O)[C@H](CCC(=O)O)NC(=O)[C@H](CCCNC(=N)N)NC(=O)[C@H](CCCNC(=N)N)NC(=O)[C@H](CCCNC(=N)N)NC(=O)[C@H](CCCNC(=N)N)NC(=O)[C@H](CCCNC(=N)N)NC(=O)[C@H](CCCNC(=N)N)NC(=O)[C@H](CCCNC(=N)N)NC(=O)[C@H](CCCNC(=N)N)NC(=O)CCCC[C@@H]2SC[C@@H]3NC(=O)N[C@@H]32)C(=O)O)cc1 (Biotin-RRRRRRRRER[X3]-OH) | 50.9 | 38.3 | – | –
7 | N=C(N)NCCC[C@H](NC(=O)CCCC[C@@H]1SC[C@@H]2NC(=O)N[C@@H]21)C(=O)N[C@@H](CCCNC(=N)N)C(=O)N[C@@H](CCCNC(=N)N)C(=O)N[C@@H](CCCNC(=N)N)C(=O)N[C@@H](CCCNC(=N)N)C(=O)N[C@@H](CCCNC(=N)N)C(=O)N[C@@H](CCCNC(=N)N)C(=O)N[C@@H](CCCNC(=N)N)C(=O)N[C@@H](CCC(=O)O)C(=O)N[C@@H](CCCNC(=N)N)C(=O)N[C@@H](Cc1ccc(-c2cccc([N+](=O)[O-])c2)cc1)C(=O)O (Biotin-RRRRRRRRER[X7]-OH) | 60.3 | 50.5 | – | –
8 | N=C(N)NCCC[C@H](NC(=O)[C@H](CCCNC(=N)N)NC(=O)[C@H](CC(=O)O)NC(=O)[C@H](Cc1ccc(O)cc1)NC(=O)[C@@H](CCCNC(=N)N)NC(=O)[C@@H](CCCNC(=N)N)NC(=O)[C@@H](CCCNC(=N)N)NC(=O)[C@@H](CCCNC(=N)N)NC(=O)[C@@H](CCCNC(=N)N)NC(=O)[C@@H](CCCNC(=N)N)NC(=O)[C@@H](CCCNC(=N)N)NC(=O)[C@@H](CCCNC(=N)N)NC(=O)[C@@H](CCCNC(=N)N)NC(=O)CCCC[C@@H]1SC[C@@H]2NC(=O)N[C@@H]21)C(=O)N[C@@H](CCC(=O)O)C(=O)N[C@@H](Cc1ccc(O)cc1)C(=O)O | 71.3 | 66.4 | – | –
9 | COc1ccc(-c2ccc(C[C@H](NC(=O)[C@H](CCCNC(=N)N)NC(=O)[C@H](CCC(=O)O)NC(=O)[C@H](CCCNC(=N)N)NC(=O)[C@H](CCCNC(=N)N)NC(=O)[C@H](CCCNC(=N)N)NC(=O)[C@H](CCCNC(=N)N)NC(=O)[C@H](CCCNC(=N)N)NC(=O)[C@H](CCCNC(=N)N)NC(=O)[C@H](CCCNC(=N)N)NC(=O)[C@H](CCCNC(=N)N)NC(=O)CCCC[C@@H]3SC[C@@H]4NC(=O)N[C@@H]43)C(=O)O)cc2)cc1OC (Biotin-RRRRRRRRER[X6]-OH) | 50.1 | 37.9 | – | –
10 | N#Cc1ccc(-c2ccc(C[C@H](NC(=O)[C@H](CCCNC(=N)N)NC(=O)[C@H](CCC(=O)O)NC(=O)[C@H](CCCNC(=N)N)NC(=O)[C@H](CCCNC(=N)N)NC(=O)[C@H](CCCNC(=N)N)NC(=O)[C@H](CCCNC(=N)N)NC(=O)[C@H](CCCNC(=N)N)NC(=O)[C@H](CCCNC(=N)N)NC(=O)[C@H](CCCNC(=N)N)NC(=O)[C@H](CCCNC(=N)N)NC(=O)CCCC[C@@H]3SC[C@@H]4NC(=O)N[C@@H]43)C(=O)O)cc2)cc1 (Biotin-RRRRRRRRER[X5]-OH) | 57 | 45 | – | –
